# The list is not random: actives were taken first. Their share in the collection is about 3%.
# B2AR ag: beta2AR agonists driving receptor internalization, primary screen, cell-based, FAP fluorogen, flow cytometry. Am2.2-beta2AR cells. response, % (no concentration beside the values). 340,000 tested, 0.43% active. AID 504454, 2011;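 active = response above a set limit, near 3 SD of response in nonfluorescent compounds, cut at about 42% in these data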
# MC4R ag barr: MC4R agonists recruiting beta-arrestin, primary screen, cell-based, luminescence, agonist arm of biased-ligand search; AID 540308, 2011; U2OS MC4R beta-arrestin complementation; percent of melanotan II response, DMSO zero; Melanocortin receptor 4 (Homo sapiens), P32245; activation, % at 8.9 µM; 360,000 tested, 0.98% active;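 active = activation above a per-plate cutoff, the mean activation of sample wells on that plate plus 3 SD, cut at about 8% in these data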
# Target sequence (P32245 whole entry, looked up): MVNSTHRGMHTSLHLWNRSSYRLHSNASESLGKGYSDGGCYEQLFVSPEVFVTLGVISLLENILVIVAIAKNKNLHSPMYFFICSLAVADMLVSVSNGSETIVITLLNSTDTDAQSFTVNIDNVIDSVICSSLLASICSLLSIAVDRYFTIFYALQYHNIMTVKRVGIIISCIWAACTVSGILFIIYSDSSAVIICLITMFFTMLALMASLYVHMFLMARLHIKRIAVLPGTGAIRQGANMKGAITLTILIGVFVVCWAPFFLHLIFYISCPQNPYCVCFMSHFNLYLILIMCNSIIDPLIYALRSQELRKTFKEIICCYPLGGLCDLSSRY
# ABHD5 PLIN5 PPI: ABHD5-PLIN5 interaction inhibitors, primary screen, cell lysate, split luciferase complementation, luminescence. Perilipin-5 (Homo sapiens) + 1-acylglycerol-3-phosphate O-acyltransferase ABHD5 (Homo …. Split G. princeps luciferase complementation, 4 h. inhibition, % at 4 µM. 360,000 tested, 0.78% active;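 active = inhibition above the mean inhibition across every tested compound plus 3 SD, cut at about 22% in these data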;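 note: 0% = DMSO only wells and the 100% control is not disclosed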
# MC4R antag cAMP: MC4R antagonists of cAMP signaling, primary screen, cell-based, TR-FRET, antagonist arm of biased-ligand search; Melanocortin receptor 4 (Homo sapiens), P32245; MC4R-expressing cells, MTII-stimulated cAMP, LANCE TR-FRET; inhibition, % at 6.5 µM; 360,000 tested, 0.48% active; AID 540295, 2011;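 active = inhibition above its plate's cutoff, the mean of tested wells on that plate plus 3 SD, cut at about 29% in these data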;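 note: 0% = Melanotan II alone and 100% = Melanotan II plus saturating MCL0020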
#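 Test system: U2OS cells stably expressing human melanocortin 4 receptor (MC4R); also added: Melanotan II challenge; compound: 6.5 µM single dose; timing: 30-min compound preincubation, 1-h Melanotan II challenge, 1-h detection, room temperature; signal: Eu-cAMP/anti-cAMP TR-FRET, emission 671 nm; repeats: one well per compound, no replicates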
# PfG6PD inh: PfG6PD enzyme inhibitors, primary screen, biochemical, fluorescence intensity, uHTS; PfGluPho enzyme, NADPH resazurin-diaphorase fluorescence; inhibition, % at 20 µM; 350,000 tested, 0.78% active;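 active = inhibition reaching at least a set limit at 20 µM in the primary screen, cut at about 59% in these data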;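 note: 0% = DMSO wells with substrate and 100% = DMSO wells lacking glucose-6-phosphate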
# * marks the source's active call; other numbers are inactive results; x = not tested or not shown.
SMILES,B2AR ag,MC4R ag barr,ABHD5 PLIN5 PPI,MC4R antag cAMP,PfG6PD inh
Cc1cc(=O)oc2cc(NC(=O)C3COc4ccccc4O3)ccc12 (centres undefined),0,11*,-10,13,-17
COc1ccc(NC(=O)CC(C)C)c(OC)c1,10,-1,-4,2,0
CC(C)Oc1cccc(C2NC(=O)c3ccccc3O2)c1 (centres undefined),-15,0,-9,17,-10
Cc1[nH]c2ccccc2c1CC#N,6,-1,1,5,-11
O=C(NCCc1ccccc1)C1Cc2c(-c3ccccc3Oc3ccccc3)ccnc2O1 (centres undefined),x,-1,-5,1,x
COc1ccc2ccccc2c1/C=N/NC(=O)c1sc(N)c(C#N)c1C,9,10*,0,-11,20
CSC1=NSC2=NC(=O)/C(=C\c3ccc(OC(=O)c4ccco4)cc3)C(=N)N12,43*,-2,-10,0,-32
O=C(Cc1c(Cl)cccc1Cl)NCCc1ccc(Cl)cc1,1,9.3*,-4,3,-13
O=C(c1cc(COc2ccc(F)cc2Cl)on1)N1C[C@H]2CC[C@H]1C2,-10,1,5,-6,-2
Cc1ccc(Nc2nnc(SCc3cc(=O)n4ccsc4n3)s2)c(C)c1,-6,-1,1,7,-2
CCOc1ccc2nc(SCC(=O)c3ccc(O)cc3O)sc2c1,-2,8.5*,-6,-6,-7
COC(=O)C1CCN(C(=O)COC(=O)CSc2ccc(C(N)=O)cc2[N+](=O)[O-])CC1,-3,-1,4,0,6
CCOC(=O)C1CC(c2ccccc2)=NN1c1ccccc1 (centres undefined),x,0,-8,12,19
COc1ccc(C(=O)c2no[n+]([O-])c2C(=O)c2ccc(OC)cc2)cc1,44*,8,-1,2,28
CC1CCCC(C)N1CCNC(=O)CCc1nnc2n(Cc3ccccc3)c(=O)c3ccccc3n12 (centres undefined),-21,-1,3,15,-10
Cc1nc2ccccc2n2c(O)c(CC(=O)O)cc12,-7,8.3*,4,-30,18
Cc1cccc(NS(=O)(=O)c2cnc(Cl)c(Br)c2)n1,23,-1,5,19,-17
CCc1ccc(Nc2cnn(-c3nc4ccccc4s3)c(=O)c2Cl)cc1,-9,8.2*,-4,20,16
O=C(c1cccc(C(F)(F)F)c1)N1CCc2c([nH]c3ccccc23)C1C(F)(F)F (centres undefined),10,8.8*,1,10,35
COc1ccc(OC)c2c(C)c(C)[nH]c12,1,0,-1,4,-2
COc1ccc(NC(=O)c2ccc3ccccc3c2)cc1,3,8.8*,-5,10,9
O=C(Nc1cc(Br)ccc1O)C1CC(c2ccccc2Cl)=NO1 (centres undefined),16,8.6*,-15,5,-24
O=S1(=O)N=C(N/N=C/c2cccs2)c2ccccc21,4,-2,1,3,-19
CC(C)=CC(O)C/C(C)=C/COc1ccc2ccc(=O)oc2c1 (centres undefined),-5,0,-6,8,12
CCN1/C(=C/c2ccc3cc(C)ccc3[n+]2CC)Sc2ccc3sccc3c21,x,14*,5,-6,61*
SMILES,B2AR ag,MC4R ag barr,ABHD5 PLIN5 PPI,MC4R antag cAMP,PfG6PD inh
C=CC(=O)Nc1cccc(N(C)c2ccnc(Nc3ccc(N4CCN(C)CC4)cc3)n2)c1,18,-1,-8,-1,66*
CN=c1scc(-c2ccccc2F)n1/N=C/c1ccc(O)c(O)c1O,101*,-3,-6,-12,40
CCCCCCCCCCS(=O)(=O)N/N=C/c1ccc(O)cc1,25,9.0*,0,2,3
COc1ccc2c(c1OC)OCC2C (centres undefined),-4,1,-6,0,2
O=C(CCCn1cnc([N+](=O)[O-])n1)Nc1ccc(Cl)c(Cl)c1,5,-2,28*,7,25
Cc1ccc(C(=O)Oc2coc(CSc3nnc(NC(=O)c4cccs4)s3)cc2=O)cc1,-9,9.2*,0,8,-47
